Assay results from ChEMBL document CHEMBL1153277 (Bioorg Med Chem Lett, 2009).

Legend:
[1] = molecular target: Neuronal acetylcholine receptor subunit alpha-7 (Homo sapiens, UniProt P36544); assay: Agonist activity at human recombinant alpha7 nAChR expressed in rat GH3 cells by calcium influx assay; format: functional, cell-based
Outline: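 GH3 cells recombinantly expressing human α7 nAChR; agonist activity. Each compound run in duplicate. EC50 taken from individual 8-point concentration-response curves and expressed as pEC50, with Emax given in %.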

Homo sapiens [2] = species on record: Homo sapiens; assay: Selectivity for human alpha3beta4 nAChR over human alpha7 nAChR
[3] = molecular target: Acetylcholine receptor; alpha1/beta1/delta/gamma (Homo sapiens, UniProt P02708+P07510+P11230+Q07001); assay: Antagonist activity at human alpha-1-beta-1-gamma-delta nAChR expressed in human TE671 cells by calcium influx assay; format: functional, cell-based, TE-671
Acetylcholine receptor; alpha1/beta1/delta/gamma, sequence (P02708 whole entry): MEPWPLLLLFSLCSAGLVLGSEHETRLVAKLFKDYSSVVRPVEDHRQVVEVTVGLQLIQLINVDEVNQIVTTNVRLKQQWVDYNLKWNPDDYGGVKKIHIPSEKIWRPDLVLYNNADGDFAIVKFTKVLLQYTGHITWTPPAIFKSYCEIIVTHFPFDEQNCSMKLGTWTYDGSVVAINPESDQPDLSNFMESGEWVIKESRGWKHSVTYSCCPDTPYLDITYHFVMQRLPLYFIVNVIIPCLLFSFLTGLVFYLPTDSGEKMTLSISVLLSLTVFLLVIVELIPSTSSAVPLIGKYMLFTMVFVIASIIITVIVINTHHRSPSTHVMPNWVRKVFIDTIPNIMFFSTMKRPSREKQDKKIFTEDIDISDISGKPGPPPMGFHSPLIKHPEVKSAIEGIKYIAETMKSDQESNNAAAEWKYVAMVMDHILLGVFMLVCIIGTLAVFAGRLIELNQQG
Acetylcholine receptor; alpha1/beta1/delta/gamma, sequence (P07510 whole entry): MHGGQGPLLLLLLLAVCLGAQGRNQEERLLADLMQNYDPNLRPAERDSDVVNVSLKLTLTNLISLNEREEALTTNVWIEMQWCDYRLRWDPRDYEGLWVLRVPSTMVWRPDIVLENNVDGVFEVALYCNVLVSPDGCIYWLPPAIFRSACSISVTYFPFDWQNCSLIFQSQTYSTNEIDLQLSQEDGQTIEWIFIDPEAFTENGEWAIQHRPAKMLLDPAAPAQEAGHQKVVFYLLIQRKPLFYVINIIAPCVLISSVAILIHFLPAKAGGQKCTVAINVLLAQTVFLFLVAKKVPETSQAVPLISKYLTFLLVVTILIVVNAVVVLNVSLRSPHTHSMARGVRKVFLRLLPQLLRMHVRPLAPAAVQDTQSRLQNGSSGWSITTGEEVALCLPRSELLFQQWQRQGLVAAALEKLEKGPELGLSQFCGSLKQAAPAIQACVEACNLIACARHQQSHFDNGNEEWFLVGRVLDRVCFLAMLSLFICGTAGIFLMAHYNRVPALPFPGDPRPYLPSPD
Acetylcholine receptor; alpha1/beta1/delta/gamma, sequence (P11230 whole entry): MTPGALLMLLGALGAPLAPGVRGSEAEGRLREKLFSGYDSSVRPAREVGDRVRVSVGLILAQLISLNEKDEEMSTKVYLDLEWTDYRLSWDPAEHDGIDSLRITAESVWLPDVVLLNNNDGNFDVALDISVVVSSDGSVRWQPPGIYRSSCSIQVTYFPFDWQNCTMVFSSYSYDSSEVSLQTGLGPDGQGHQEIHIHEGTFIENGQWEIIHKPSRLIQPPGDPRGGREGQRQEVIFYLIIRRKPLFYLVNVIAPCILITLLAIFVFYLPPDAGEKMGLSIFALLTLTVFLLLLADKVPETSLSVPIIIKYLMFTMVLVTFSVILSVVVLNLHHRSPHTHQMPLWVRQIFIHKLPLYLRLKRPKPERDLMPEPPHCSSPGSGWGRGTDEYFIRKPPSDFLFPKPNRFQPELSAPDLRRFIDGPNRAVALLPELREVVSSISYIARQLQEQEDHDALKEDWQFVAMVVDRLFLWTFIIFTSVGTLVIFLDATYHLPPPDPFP
Acetylcholine receptor; alpha1/beta1/delta/gamma, sequence (Q07001 whole entry): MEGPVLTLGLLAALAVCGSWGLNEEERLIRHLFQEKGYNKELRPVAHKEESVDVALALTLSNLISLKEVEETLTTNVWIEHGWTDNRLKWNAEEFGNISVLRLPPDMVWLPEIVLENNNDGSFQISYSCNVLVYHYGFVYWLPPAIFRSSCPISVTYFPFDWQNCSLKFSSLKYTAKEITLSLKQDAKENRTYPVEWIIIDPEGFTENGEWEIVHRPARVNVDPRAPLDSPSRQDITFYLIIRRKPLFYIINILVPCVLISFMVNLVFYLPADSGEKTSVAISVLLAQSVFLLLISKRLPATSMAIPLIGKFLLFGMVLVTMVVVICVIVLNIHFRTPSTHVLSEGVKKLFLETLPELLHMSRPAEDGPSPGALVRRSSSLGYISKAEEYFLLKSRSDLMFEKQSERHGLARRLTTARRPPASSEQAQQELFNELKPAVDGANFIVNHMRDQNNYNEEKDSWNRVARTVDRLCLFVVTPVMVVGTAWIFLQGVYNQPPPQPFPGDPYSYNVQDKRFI

[4] = molecular target: T1, 5-hydroxytryptamine receptor 3A (Homo sapiens, UniProt P46098); assay: Antagonist activity at human 5HT3 receptor by calcium influx assay; format: functional
T1 sequence (P46098 whole entry): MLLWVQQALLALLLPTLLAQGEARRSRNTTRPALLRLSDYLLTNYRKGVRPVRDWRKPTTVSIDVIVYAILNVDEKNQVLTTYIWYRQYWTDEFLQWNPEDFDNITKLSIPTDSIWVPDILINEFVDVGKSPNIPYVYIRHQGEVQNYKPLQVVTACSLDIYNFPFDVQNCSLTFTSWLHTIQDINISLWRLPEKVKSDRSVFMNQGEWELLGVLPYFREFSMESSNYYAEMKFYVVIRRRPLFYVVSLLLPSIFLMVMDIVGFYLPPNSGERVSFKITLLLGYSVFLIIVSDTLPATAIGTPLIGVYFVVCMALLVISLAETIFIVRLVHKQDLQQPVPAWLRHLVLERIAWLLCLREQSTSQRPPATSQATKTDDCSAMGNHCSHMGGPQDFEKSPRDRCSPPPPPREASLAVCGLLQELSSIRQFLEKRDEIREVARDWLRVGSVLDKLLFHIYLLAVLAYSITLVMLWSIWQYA

[5] = molecular target: Neuronal acetylcholine receptor; alpha4/beta2 (Homo sapiens, UniProt P17787+P43681); assay: Antagonist activity at human alpha4beta2 nAChR expressed in HEK293 cells by calcium influx assay; format: functional, cell-based
Neuronal acetylcholine receptor; alpha4/beta2, sequence (P17787 whole entry): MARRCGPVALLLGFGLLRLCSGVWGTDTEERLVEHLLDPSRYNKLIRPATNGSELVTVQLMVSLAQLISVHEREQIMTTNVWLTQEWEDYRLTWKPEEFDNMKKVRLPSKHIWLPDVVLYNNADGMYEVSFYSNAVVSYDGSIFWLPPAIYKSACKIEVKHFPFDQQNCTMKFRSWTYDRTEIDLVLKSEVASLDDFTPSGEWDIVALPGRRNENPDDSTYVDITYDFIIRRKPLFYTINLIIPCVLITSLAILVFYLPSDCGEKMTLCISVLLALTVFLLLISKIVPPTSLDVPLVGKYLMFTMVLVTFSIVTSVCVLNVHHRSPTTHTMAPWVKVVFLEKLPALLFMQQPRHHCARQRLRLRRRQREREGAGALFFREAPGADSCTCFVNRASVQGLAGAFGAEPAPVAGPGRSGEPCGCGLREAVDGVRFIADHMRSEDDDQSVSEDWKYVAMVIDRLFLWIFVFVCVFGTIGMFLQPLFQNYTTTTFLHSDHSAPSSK
Neuronal acetylcholine receptor; alpha4/beta2, sequence (P43681 whole entry): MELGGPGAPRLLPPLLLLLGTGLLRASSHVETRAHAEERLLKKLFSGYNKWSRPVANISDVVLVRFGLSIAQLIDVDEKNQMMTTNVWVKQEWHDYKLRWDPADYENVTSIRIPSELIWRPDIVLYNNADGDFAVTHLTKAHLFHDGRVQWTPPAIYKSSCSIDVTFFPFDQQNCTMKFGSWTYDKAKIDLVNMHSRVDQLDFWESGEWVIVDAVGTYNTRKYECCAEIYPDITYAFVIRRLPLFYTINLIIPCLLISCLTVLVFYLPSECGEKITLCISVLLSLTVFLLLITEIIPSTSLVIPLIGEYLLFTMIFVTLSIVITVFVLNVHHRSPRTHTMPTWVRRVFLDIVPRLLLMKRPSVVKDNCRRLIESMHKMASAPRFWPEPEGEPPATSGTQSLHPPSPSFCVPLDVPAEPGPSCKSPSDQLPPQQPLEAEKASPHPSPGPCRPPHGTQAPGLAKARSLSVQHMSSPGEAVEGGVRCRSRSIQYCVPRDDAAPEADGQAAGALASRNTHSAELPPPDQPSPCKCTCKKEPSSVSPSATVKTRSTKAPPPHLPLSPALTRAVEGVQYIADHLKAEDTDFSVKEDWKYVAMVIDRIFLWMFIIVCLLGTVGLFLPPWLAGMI

[6] = molecular target: Neuronal acetylcholine receptor; alpha3/beta4 (Homo sapiens, UniProt P30926+P32297); assay: Antagonist activity at human alpha3beta4 nAChR expressed in HEK293 cells by calcium influx assay; format: functional, cell-based
Neuronal acetylcholine receptor; alpha3/beta4, sequence (P30926 whole entry): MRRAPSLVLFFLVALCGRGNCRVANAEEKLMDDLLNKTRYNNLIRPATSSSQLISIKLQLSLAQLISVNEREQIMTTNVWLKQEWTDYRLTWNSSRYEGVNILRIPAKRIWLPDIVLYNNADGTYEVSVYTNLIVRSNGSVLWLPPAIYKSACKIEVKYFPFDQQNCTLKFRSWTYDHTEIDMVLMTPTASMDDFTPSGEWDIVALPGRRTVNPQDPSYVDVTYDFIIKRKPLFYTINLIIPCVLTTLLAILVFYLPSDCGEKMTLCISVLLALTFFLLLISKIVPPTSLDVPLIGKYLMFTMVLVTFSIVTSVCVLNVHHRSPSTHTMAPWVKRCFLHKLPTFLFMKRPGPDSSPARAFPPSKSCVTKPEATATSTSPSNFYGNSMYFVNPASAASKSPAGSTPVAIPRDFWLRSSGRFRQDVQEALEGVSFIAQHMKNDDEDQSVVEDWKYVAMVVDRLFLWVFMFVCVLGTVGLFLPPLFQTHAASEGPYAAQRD
Neuronal acetylcholine receptor; alpha3/beta4, sequence (P32297 whole entry): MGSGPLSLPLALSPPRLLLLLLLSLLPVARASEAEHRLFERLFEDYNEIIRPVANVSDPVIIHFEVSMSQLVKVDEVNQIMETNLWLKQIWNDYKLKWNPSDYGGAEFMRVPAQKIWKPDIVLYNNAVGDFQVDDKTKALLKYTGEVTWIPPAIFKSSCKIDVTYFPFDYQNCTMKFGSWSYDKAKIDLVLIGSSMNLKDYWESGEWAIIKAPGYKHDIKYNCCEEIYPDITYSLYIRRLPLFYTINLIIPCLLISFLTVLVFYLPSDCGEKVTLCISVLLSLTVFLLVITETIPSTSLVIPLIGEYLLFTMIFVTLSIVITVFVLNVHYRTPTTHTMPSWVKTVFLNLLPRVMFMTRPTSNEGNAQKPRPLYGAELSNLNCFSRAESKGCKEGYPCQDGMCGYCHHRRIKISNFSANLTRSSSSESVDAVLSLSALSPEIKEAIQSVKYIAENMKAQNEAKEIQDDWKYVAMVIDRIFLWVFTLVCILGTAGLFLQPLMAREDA

Homo sapiens [7] = species on record: Homo sapiens; assay: Selectivity for human alpha4beta2 nAChR over human alpha7 nAChR
Homo sapiens [8] = species on record: Homo sapiens; assay: Selectivity for human 5HT3 receptor over human alpha7 nAChR
Homo sapiens [9] = species on record: Homo sapiens; assay: Selectivity for human alpha-1-beta-1-gamma-delta nAChR over human alpha7 nAChR
Mus musculus [10] = assay: Plasma concentration in DBA/2 mouse at 30 umol/kg, po after 4 hrs; format: ADME, organism-based; conditions: in vivo
Outline: (§1)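 Mice (n = 6) dosed 30 µmol/kg po. Brain and plasma levels measured at 1 h and 4 h after dosing, reported as pmol/g.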

[11] = Metabolic stability in mouse liver microsomes assessed as hepatic extraction ratio; format: ADME, Microsome; conditions: read-out: Activity
Outline: (§2)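 Compound incubated with mouse or human liver microsomes. In vitro hepatic extraction ratio reported as % compound depleted at the end of the experiment; half-life also given.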

Mus musculus [12] = assay: Plasma concentration in DBA/2 mouse at 30 umol/kg, po after 1 hr; format: ADME, organism-based; conditions: in vivo; outline: as §1
[13] = Metabolic stability in human liver microsomes assessed as hepatic extraction ratio; format: ADME, Microsome; conditions: read-out: Activity; outline: as §2
Brain [14] = assay: Drug level in DBA/2 mouse brain at 30 umol/kg, po after 4 hrs; format: ADME, organism-based; conditions: in vivo; outline: as §1
[15] = Octanol-water partition coefficient, log P of the compound; format: physicochemical
Brain [16] = assay: Drug level in DBA/2 mouse brain at 30 umol/kg, po after 1 hr; format: ADME, organism-based; conditions: in vivo; outline: as §1

Neuronal acetylcholine receptor subunit alpha-7, sequence (P36544 whole entry): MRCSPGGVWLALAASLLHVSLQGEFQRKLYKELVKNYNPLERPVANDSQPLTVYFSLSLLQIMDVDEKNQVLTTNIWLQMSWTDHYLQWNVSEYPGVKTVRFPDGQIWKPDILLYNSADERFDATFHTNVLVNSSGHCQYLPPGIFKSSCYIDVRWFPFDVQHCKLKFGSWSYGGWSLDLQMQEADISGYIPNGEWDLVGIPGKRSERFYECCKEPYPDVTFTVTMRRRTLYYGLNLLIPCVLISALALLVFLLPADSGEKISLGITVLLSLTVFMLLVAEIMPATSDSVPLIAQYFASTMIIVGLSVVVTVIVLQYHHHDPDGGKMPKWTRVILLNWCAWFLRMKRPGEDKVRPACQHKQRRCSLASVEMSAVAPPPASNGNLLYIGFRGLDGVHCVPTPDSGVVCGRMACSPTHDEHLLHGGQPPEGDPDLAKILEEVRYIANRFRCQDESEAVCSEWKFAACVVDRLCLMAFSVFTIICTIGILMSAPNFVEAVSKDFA

| SMILES | EC50 [1] [nM] | Emax [1] [%] | also measured |
| --- | --- | --- | --- |
| O=C1NC[C@@]2(CN3CCC2CC3)O1 | 398 | 104 |  |
| CN1C(=O)[C@@H](CN2CCCCC2)C[C@H]1c1ccccc1Cl | 794 | 89 |  |
| CN1C(=O)[C@@H](CN2CCCCC2)C[C@H]1C#Cc1ccccc1Cl | 25.1 | 89 | Ratio (Homo sapiens [2]): 52 |
| CN1C(=O)[C@@H](CN2CCCCC2)C[C@H]1c1ccc(-c2ccccc2)cc1 | 1260 | 61 |  |
| CN1CCC[C@H]1c1cccnc1 |  | 100 |  |
| CN1C(=O)[C@@H](CN2CCCCC2)C[C@H]1c1nc(-c2ccccc2Cl)c[nH]1 (relative stereo) | 1260 | 61 |  |
| CN1C(=O)[C@@H](CN2CCCCC2)C[C@H]1c1ccc(Br)cc1 (relative stereo) | 631 | 89 |  |
| Cc1cc([C@@H]2C[C@H](CN3CCCCC3)C(=O)N2C)sc1-c1ccccc1Cl (relative stereo) | 631 | 81 |  |
| CN1C(=O)[C@@H](CN2CCCCC2)C[C@H]1C#Cc1ccc2c(ccn2C)c1 (relative stereo) | 7.94 | 100 | Ratio (Homo sapiens [2]): 111; IC50 [3]: 3980 nM; IC50 [4]: 25100 nM; IC50 [5]: 2000 nM; IC50 [6]: 1000 nM; Ratio (Homo sapiens [7]): 232; Ratio (Homo sapiens [8]): 3220; Ratio (Homo sapiens [9]): 431 |
| CN1C(=O)[C@@H](CN2CCCCC2)C[C@H]1C#Cc1ccc2occc2c1 (relative stereo) | 7.94 | 90 | Cp (Mus musculus [10]): 544 pmol/g; Ratio (Homo sapiens [2]): 123; IC50 [3]: 100000 nM; hepatic extraction ratio [11]: 0.67; IC50 [4]: 100000 nM; IC50 [5]: 5010 nM; IC50 [6]: 794 nM; Ratio (Homo sapiens [7]): 660; Ratio (Homo sapiens [8]): 17000; Ratio (Homo sapiens [9]): 17000; Cp (Mus musculus [12]): 1001 pmol/g; hepatic extraction ratio [13]: 0.68; Drug uptake (Brain [14]): 3676 pmol/g; logP [15]: 3.9; Drug uptake (Brain [16]): 6533 pmol/g |
| CN1C(=O)[C@@H](CN2CCCCC2)C[C@H]1c1nc(-c2ccccc2Cl)cn1C (relative stereo) | 631 | 47 |  |
| Cc1ccccc1C#C[C@@H]1C[C@H](CN2CCCCC2)C(=O)N1C (relative stereo) | 15.8 | 83 | Ratio (Homo sapiens [2]): 104 |
| CN1C(=O)[C@@H](CN2CCCCC2)C[C@H]1c1ccc(C2CCCC2)cc1 (relative stereo) | 316 | 28 |  |
| CN1C(=O)[C@@H](CN2CCCCC2)C[C@H]1c1ccc(-c2ccccc2F)cc1 (relative stereo) | 316 | 47 |  |
| CN1C(=O)[C@@H](CN2CCCCC2)C[C@H]1c1ccc(-c2ccccc2Cl)cc1 (relative stereo) | 126 | 62 | Ratio (Homo sapiens [2]): 3 |
| CN1C(=O)[C@@H](CN2CCCCC2)C[C@H]1c1ccc(-c2ccccc2Cl)s1 (relative stereo) | 31.6 | 79 | Ratio (Homo sapiens [2]): 26 |
| CN1C(=O)[C@@H](CN2CCCCC2)C[C@H]1c1cccc(Cl)c1 (relative stereo) | 1000 | 102 |  |
| COc1cccc([C@@H]2C[C@H](CN3CCCC3)C(=O)N2C)c1 (relative stereo) | 7940 | 80 |  |
| COc1ccccc1[C@@H]1C[C@H](CN2CCCCC2)C(=O)N1C (relative stereo) | 1260 | 107 |  |
| COc1ccc([C@@H]2C[C@H](CN3CCCCC3)C(=O)N2C)cc1 (relative stereo) | 1260 | 124 |  |
| CN1C(=O)[C@@H](CN2CCCCC2)C[C@H]1C#Cc1ccc2c(c1)CCO2 (relative stereo) | 7.94 | 80 | Ratio (Homo sapiens [2]): 154; IC50 [3]: 6310 nM; IC50 [4]: 50100 nM; IC50 [5]: 10000 nM; IC50 [6]: 1000 nM; Ratio (Homo sapiens [7]): 1260; Ratio (Homo sapiens [8]): 5390; Ratio (Homo sapiens [9]): 773 |
| CN1C(=O)[C@@H](CN2CCCCC2)C[C@H]1c1ccc(Cl)cc1 (relative stereo) | 1000 | 110 |  |
| Cc1ccc([C@@H]2C[C@H](CN3CCCCC3)C(=O)N2C)cc1 (relative stereo) | 631 | 114 |  |
| CN1C(=O)[C@@H](CN2CCCCC2)C[C@H]1c1cnc(-c2ccccc2Cl)s1 (relative stereo) | 25.1 | 89 | Ratio (Homo sapiens [2]): 14 |
| CN1C(=O)[C@@H](CN2CCCCC2)C[C@H]1c1ccc(C2CCCCC2)cc1 (relative stereo) | 316 | 60 |  |
| COc1cccc([C@@H]2C[C@H](CN3CCCCC3)C(=O)N2C)c1 (relative stereo) | 1260 | 128 |  |
| CN1C(=O)[C@@H](CN2CCCCCC2)C[C@H]1c1ccccc1Cl (relative stereo) | 2000 | 82 |  |
| Clc1ccc([C@@H]2C[C@H]3CC[C@@H]2N3)cn1 [(+)-EPIBATIDINE] | 39.8 | 100 |  |
| COc1ccc(/C=C2\CCCN=C2c2cccnc2)c(OC)c1 [GTS-21] | 2000 | 71 |  |
